Reference: ChEMBL document CHEMBL1147571, “Synthesis and biological evaluation of benzamides and benzamidines: structural requirement of a pyrimidine ring for inhibition of EGFR tyrosine kinase” (Bioorg Med Chem Lett, 2004)

Key:
[1] = system: A-431; assay: Cytotoxic effect on A431 human epidermoid carcinoma cells (No response to 1 mM); format: functional, cell-based
Procedure, shortened: (§1)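 A431 human epidermoid carcinoma cells exposed to compounds up to 1.0 mM and scored for cell growth inhibition. The IC50 is the compound concentration giving 50% growth inhibition. Where 50% inhibition was not reached at 1.0 mM, that is recorded instead of a value.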

[2] = system: A-431; assay: Cytotoxic effect on A431 human epidermoid carcinoma cells; format: functional, cell-based; procedure, shortened: as §1

`COc1cc(N)c(C(=O)Nc2cccnc2)cc1OC` showed an IC50 [1] of over 1000 µM.
Work on `COc1cc2c(cc1OC)C(Nc1cccc(Cl)c1)=NC(C)(C)N2` yielded an IC50 [2] of 200 µM.
Molecule `COc1cc(N)c(C(=O)Nc2cccc(Br)c2)cc1OC` has an IC50 [2] of 340 µM.
In the case of `COc1cc(N)c(C(=O)NC(C)c2ccccc2)cc1OC` (configuration not stated), the IC50 [1] is reported as over 1000 µM.
Molecule `COc1cc(N)c(C(=N)Nc2ccc(F)c(Cl)c2)cc1OC` has an IC50 [2] of 200 µM.
In the case of `COc1cccc(NC(=O)c2cc(OC)c(OC)cc2N)c1`, the IC50 [2] is reported as 200 µM.
`COc1cccc(NC(=N)c2cc(OC)c(OC)cc2N)c1` was tested, and the IC50 [2] was 340 µM.
With `COc1cc(N)c(C(=N)Nc2cccc(Br)c2)cc1OC` the IC50 [2] was 300 µM.
For `COc1cccc(NC2=NC(C)(C)Nc3cc(OC)c(OC)cc32)c1`, the IC50 [2] was 320 µM.
With `COc1cc2c(cc1OC)C(Nc1cccc(Br)c1)=NC(C)(C)N2` the IC50 [2] was 130 µM.
`COc1cc(N)c(C(=O)Nc2ccc(F)c(Cl)c2)cc1OC` showed an IC50 [1] of over 1000 µM.
In the case of `COc1cc(N)c(C(=O)NC2CCCCC2)cc1OC`, the IC50 [1] is reported as over 1000 µM.
Work on `COc1cc(N)c(C(=O)Nc2ccccn2)cc1OC` yielded an IC50 [1] of over 1000 µM.
`COc1cc(N)c(C(=O)Nc2ccncc2)cc1OC` gave an IC50 [1] of over 1000 µM.
Molecule `COc1cc(N)c(C(=O)Nc2cccc(C(F)(F)F)c2)cc1OC` has an IC50 [2] of 470 µM.
Molecule `COc1cc(N)c(C(=N)Nc2cccc(Cl)c2)cc1OC` has an IC50 [2] of 460 µM.
In the case of `COc1cc2c(cc1OC)C(Nc1ccc(F)c(Cl)c1)=NC(C)(C)N2`, the IC50 [2] is reported as 90 µM.
